Experimental data taken from ChEMBL document CHEMBL1122163, “4-hydroxyquinoline-3-carboxylic acids as inhibitors of cell respiration. 2. Quantitative structure-activity relationship of dehydrogenase enzyme and Ehrlich ascites tumor cell inhibitions” (J Med Chem, 1982).
Calls of active or inactive are those of the source. The calls are words filed in the database; no cut-off is given here.

Assays:
[1] = system: L-lactate dehydrogenase, skeletal muscle M4 (Oryctolagus cuniculus); assay: Ability to inhibit skeletal muscle LDH (LDH-M4); Inactive; settings: Muscle tissue
[2] = target: T1, Malate dehydrogenase, cytoplasmic (Sus scrofa) (UniProt P11708); assay: Ability to inhibit cytoplasmic malate dehydrogenase; Inactive
T1 sequence (whole entry): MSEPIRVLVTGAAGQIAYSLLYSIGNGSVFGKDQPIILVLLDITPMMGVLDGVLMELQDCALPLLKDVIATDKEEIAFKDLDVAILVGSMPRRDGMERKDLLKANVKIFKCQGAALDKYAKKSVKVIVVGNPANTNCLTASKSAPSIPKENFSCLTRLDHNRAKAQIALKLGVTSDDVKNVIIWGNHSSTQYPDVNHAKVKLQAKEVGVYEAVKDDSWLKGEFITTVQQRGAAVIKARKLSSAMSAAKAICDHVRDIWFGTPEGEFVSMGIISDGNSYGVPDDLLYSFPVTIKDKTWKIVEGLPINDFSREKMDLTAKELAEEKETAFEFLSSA
Procedure, shortened: (§1)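 Pig heart enzyme (cytoplasmic or mitochondrial form), diluted in 0.05 M Tris pH 7.4 with 1% BSA to give 0.022–0.027 OD/min at 340 nm. Cuvette holds 0.05 M Tris pH 8.4, L-malate, NAD+ and Me2SO ± inhibitor. Equilibrated at 25 °C, then started with enzyme. Five inhibitor concentrations in triplicate; I50 from least-squares dose-response line.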

[3] = target: T2, Malate dehydrogenase, mitochondrial (Sus scrofa) (UniProt P00346); assay: Ability to inhibit mitochondrial malate dehydrogenase; Inactive
T2 sequence (whole entry): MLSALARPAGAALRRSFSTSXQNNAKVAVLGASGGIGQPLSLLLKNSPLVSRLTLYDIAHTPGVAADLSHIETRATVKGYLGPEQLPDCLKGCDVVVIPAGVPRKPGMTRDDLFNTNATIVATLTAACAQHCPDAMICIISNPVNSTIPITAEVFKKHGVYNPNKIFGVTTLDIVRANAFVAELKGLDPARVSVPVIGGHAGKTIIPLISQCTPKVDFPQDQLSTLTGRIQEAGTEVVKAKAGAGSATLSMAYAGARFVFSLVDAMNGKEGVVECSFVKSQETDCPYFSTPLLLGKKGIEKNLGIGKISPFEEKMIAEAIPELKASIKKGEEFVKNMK
Procedure, shortened: as §1

Row | Compound | pI50 [2] | pI50 [3] | pI50 [1]
1 | O=C(O)c1cnc2cc(OCCOc3ccc4ccccc4c3)ccc2c1O | inactive | – | inactive
2 | O=C(O)c1cnc2cc(OCCc3ccc(Oc4ccccc4)cc3)ccc2c1O | – | – | inactive
3 | O=C(O)c1cnc2ccccc2c1O | inactive | inactive | inactive
4 | O=C(O)c1cnc2cc(F)ccc2c1O | – | – | inactive
5 | O=C(O)c1cnc2cc(OCCc3ccccc3)ccc2c1O | – | – | inactive
6 | COc1ccc2c(O)c(C(=O)O)cnc2c1 | inactive | inactive | inactive
7 | O=C(O)c1cnc2cc(OCCOc3ccc(Oc4ccccc4)cc3)ccc2c1O | – | – | inactive
8 | NC(=O)c1ccc2c(O)c(C(=O)O)cnc2c1 | – | – | inactive
9 | O=C(O)c1cnc2cc(OCCOc3ccc(Br)cc3)ccc2c1O | inactive | – | inactive
10 | O=C(O)c1cnc2cc(OCCc3ccc4ccccc4c3)ccc2c1O | – | – | inactive
11 | O=C(O)c1cnc2cc(OCCOc3ccccc3)ccc2c1O | inactive | – | inactive

The next lines start with results.

Row | pI50 [2] | pI50 [3] | Compound | pI50 [1]
12 | inactive | – | O=C(O)c1cnc2cc(OCc3ccc(Cl)c(Cl)c3)ccc2c1O | inactive
13 | inactive | – | O=C(O)c1cnc2cc(OCc3c(Cl)c(Cl)c(Cl)c(Cl)c3Cl)ccc2c1O | inactive
14 | inactive | – | O=C(O)c1cnc2cc(OCc3cccc4ccccc34)ccc2c1O | inactive
15 | inactive | – | O=C(O)c1cnc2cc(OCc3ccccc3)ccc2c1O | inactive
16 | inactive | – | O=C(O)c1cnc2cc(OCc3ccc4ccccc4c3)ccc2c1O | inactive
17 | inactive | – | O=C(O)c1cnc2cc(OCCc3ccc(F)cc3)ccc2c1O | inactive
18 | inactive | – | O=C(O)c1cnc2cc(OCCOc3ccc(F)cc3)ccc2c1O | inactive
19 | inactive | – | O=C(O)c1cnc2cc(OCc3ccc(F)cc3)ccc2c1O | inactive
20 | inactive | – | O=C(O)c1cnc2cc(OCc3ccc(Br)cc3)ccc2c1O | inactive
